Results reported in ChEMBL document CHEMBL4602726, “Discovery of the First Vitamin K Analogue as a Potential Treatment of Pharmacoresistant Seizures” (J Med Chem, 2020).

Key:
[1] = Toxicity in CF1 mouse assessed as induction of abdominal constriction measured during 1 hr observation period by writhing test; conditions: in vivo
[2] = Ratio of drug level in brain to plasma in CD1 mouse at 400 mg/kg, ip after 1 hr by LC-MS/MS analysis; format: ADME, organism-based; conditions: brain and plasma, read-out: BPR
Outline: (§1)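 Male mice fasted overnight and given ip dose in 95% Miglyol 840/5% DMSO. Plasma precipitated 3:1 with acetonitrile plus internal standard. Brain homogenized 3:1 in PBS, then acetonitrile extraction. LC-MS/MS in MRM mode, standard curve 1 ng/mL–10 μg/mL. Ratio = mean tissue (ng/g) over mean plasma (ng/mL) concentration.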

[3] = Drug level in CD1 mouse brain at 400 mg/kg, ip after 4 hrs by LC-MS/MS analysis; format: ADME, organism-based; conditions: read-out: Drug uptake; outline: as §1
[4] = Cmax in CD1 mouse at 20 mg/kg, ip measured after 0.083 to 24 hrs by LC-MS/MS analysis; format: ADME, organism-based; parameters: dose 20 mg/kg, route intraperitoneal; conditions: in vivo
Outline: (§2)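 Male CD-1 mice, 3 per route. Oral and ip at 20 mg/kg by gavage needle; iv at 5 mg/kg by tail vein. Vehicles were 20% DMA:40% PEG300:40% H2O for oral/iv and 5% DMSO:95% Neobee for ip. Blood sampled 0.083–24 h, plasma protein-precipitated with acetonitrile plus internal standard, LC-MS/MS (MRM). Non-compartmental analysis, linear trapezoidal AUC.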

[5] = tested on: Mus musculus; assay: Anti-seizure activity in CF1 mouse assessed as attenuation of psychomotor seizures at stimulus intensities of 32 mA at 400 mg/kg, ip measured at 0.25 to 4 hrs by 6 Hz limbic seizure test relative to control; format: functional
Outline: (§3)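 Male CF-1 mice, n=8 per dose. 6 Hz, 3 s corneal stimulation at 32 or 44 mA. Compound given ip in miglyol840/DMSO (95%/5%). Time of peak effect found by testing at 0.25–4 h; dose-response run at that time. Protected if no stun, jaw/forelimb clonus, vibrissae twitching or Straub tail for ≥1 s. ED50 by Probit analysis.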

[6] = Drug level in CD1 mouse plasma at 400 mg/kg, ip after 4 hrs by LC-MS/MS analysis; format: ADME, organism-based; outline: as §1
[7] = organism: Danio rerio; assay: Increase in ATP concentration in zebrafish at 1 uM incubated for 24 hrs by fluorometric ATP assay relative to control; format: functional
Outline: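 7 dpf zebrafish larvae, one per well, kept at 28.5°C for 24 h with compound in E3 buffer (DMSO stock). DMSO vehicle in control wells. Twelve fish per condition pooled, flash-frozen, homogenized in ATP buffer and centrifuged. ATP in the supernatant read by fluorescence at ex 535/em 587 nm, normalized to total protein (BCA), and expressed as nmole/mg relative to DMSO control. n = 7–13.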

[8] = Toxicity in mouse HT22 cells assessed as inhibition of cell viability at 50 uM incubated for 48 hrs by Cell-titer-Blue dye based fluorescence spectrophotometry relative to control; parameters: species or system HT-22; conditions: read-out: Activity
Outline: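 HT-22 cells in DMEM high glucose with 10% FBS, 2000 per well. Serially diluted compound added after 12 h, incubated 48 h. […] Background subtracted, normalized to control wells.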

[9] = Toxicity in CF1 mouse assessed as induction of discolored urine; conditions: in vivo
[10] = target: T1, Cytochrome P450 1A2 (Homo sapiens, UniProt P05177); assay: Inhibition of CYP1A2 in human liver microsomes using isoform-specific probe substrates incubated for 15 to 30 mins by LC-MS/MS analysis; format: ADME
T1 sequence (P05177 whole entry): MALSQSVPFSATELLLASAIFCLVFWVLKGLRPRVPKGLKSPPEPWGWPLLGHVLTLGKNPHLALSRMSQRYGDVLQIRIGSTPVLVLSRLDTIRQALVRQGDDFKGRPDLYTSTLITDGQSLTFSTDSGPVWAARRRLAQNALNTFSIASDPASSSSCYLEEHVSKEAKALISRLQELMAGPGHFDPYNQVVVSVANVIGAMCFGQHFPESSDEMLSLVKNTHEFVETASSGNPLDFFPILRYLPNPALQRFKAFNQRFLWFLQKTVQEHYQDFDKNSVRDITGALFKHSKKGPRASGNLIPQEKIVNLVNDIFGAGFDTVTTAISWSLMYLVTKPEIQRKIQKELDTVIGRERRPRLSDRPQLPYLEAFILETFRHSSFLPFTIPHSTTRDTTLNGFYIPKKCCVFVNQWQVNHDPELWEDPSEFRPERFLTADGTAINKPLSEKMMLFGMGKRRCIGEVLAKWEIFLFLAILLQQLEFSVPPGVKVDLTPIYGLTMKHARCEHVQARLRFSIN
Outline: (§4)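 Pooled mixed-gender human liver microsomes 0.2 mg/mL in 100 mM potassium phosphate with 2 mM NADPH. Isoform-specific probe substrates near Km. Organic solvent ≤1% final. Incubated 37°C for 15–30 min, quenched with acetonitrile plus internal standard. Probe metabolites measured by LC-MS/MS; percent inhibition versus vehicle, IC50 by variable-slope sigmoid fit.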

[11] = AUClast in CD1 mouse at 20 mg/kg, po measured after 0.083 to 24 hrs by LC-MS/MS analysis; format: ADME, organism-based; parameters: time 0.083-24 hr, dose 20 mg/kg, route oral; conditions: in vivo; outline: as §2
[12] = tested on: Mus musculus; assay: Anti-seizure activity in CF1 mouse assessed as attenuation of psychomotor seizures at stimulus intensities of 44 mA at 400 mg/kg, ip measured at 0.25 to 4 hrs by 6 Hz limbic seizure test relative to control; format: functional; outline: as §3
[13] = AUClast in CD1 mouse at 5 mg/kg, iv measured after 0.083 to 24 hrs by LC-MS/MS analysis; format: ADME, organism-based; parameters: dose 5 mg/kg, time upper 24 hr, time lower 0.083 hr, route intravenous; conditions: in vivo; outline: as §2
[14] = target: T2, Cytochrome P450 2C8 (Homo sapiens, UniProt P10632); assay: Inhibition of CYP2C8 in human liver microsomes using isoform-specific probe substrates incubated for 15 to 30 mins by LC-MS/MS analysis; format: ADME; outline: as §4
T2 sequence (P10632 whole entry): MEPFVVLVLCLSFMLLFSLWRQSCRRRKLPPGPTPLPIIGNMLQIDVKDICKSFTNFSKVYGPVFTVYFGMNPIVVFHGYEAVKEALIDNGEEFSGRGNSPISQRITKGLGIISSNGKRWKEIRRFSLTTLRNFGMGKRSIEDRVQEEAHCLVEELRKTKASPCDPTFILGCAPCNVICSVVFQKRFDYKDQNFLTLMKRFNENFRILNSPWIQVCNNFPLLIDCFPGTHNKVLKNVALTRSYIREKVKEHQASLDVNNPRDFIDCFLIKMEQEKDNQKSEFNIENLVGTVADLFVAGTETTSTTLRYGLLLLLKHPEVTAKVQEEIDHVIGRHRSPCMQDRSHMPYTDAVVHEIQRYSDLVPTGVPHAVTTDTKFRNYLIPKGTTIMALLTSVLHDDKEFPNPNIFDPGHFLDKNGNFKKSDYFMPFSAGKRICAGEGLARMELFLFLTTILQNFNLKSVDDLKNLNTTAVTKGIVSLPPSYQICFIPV

[15] = Drug level in CD1 mouse plasma at 400 mg/kg, ip after 0.5 hrs by LC-MS/MS analysis; format: ADME, organism-based; outline: as §1

CC(C)CCNC1=CC(=O)c2ccccc2C1=O
Activity [1]: Toxic | Kp at 1 h [2]: 2.33 | concentration at 4 h [3]: 3760 ng/g | Cmax [4]: 320 ng/mL | Activity [5]: 100% | concentration at 4 h [6]: 3740 ng/mL | Activity [7]: 19% | inhibition at 48 h, 50 µM [8]: 17.8% | Activity [9]: Toxic | IC50 [10]: 5.57 µM | AUC(0-t) [11]: 903 ng·h/mL | Activity [12]: 100% | AUC(0-t) [13]: 636 ng·h/mL | IC50 [14]: 54.1 µM | concentration at 0.5 h [15]: 1260 ng/mL
